# In the library only some 5.2% were active in any assay of this set; here they are far more common.
# AP ELISA ortho – alternative complement pathway inhibitors, primary screen, biochemical, ELISA, human serum, orthogonally pooled compounds; AID 1235, 2008; LPS-coated ELISA, C3 deposition; tested in compound mixtures; inhibition, % at 5 µM; actives 0.08% (n = 62,000);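 active means inhibition above 30% in each of the two pooled mixtures holding the compound, so the lower value exceeds 30%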;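 further: 0% = serum in Mg-EGTA without compound and 100% = EDTA serum blank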
#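 Test system: human serum complement alternative pathway, C3 deposition onto LPS / Medium: Mg2+-EGTA GVB++ buffer containing human serum at 1:15 dilution / Probe or stimulus: Plate-bound LPS / Times: 1 h at 37 °C / Signal: ELISA with HRP anti-human C3 antibody, TMB substrate, absorbance 450 nm / Measure: percent inhibition / Repeats: two pool placements per compound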
# M1 ag – M1 muscarinic receptor agonists, primary screen, CHO-M1 cells, Fluo-4 calcium, agonist mode | Fluo-4 calcium fluorescence; stronger effect = higher value | B-score at 10 µM | actives 3% (n = 64,000);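 active means fluorescence rise, raw or as B-score row- and column-corrected plate score, outside the 99.7% band of its plate's samples, either direction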
# M1 antag – antagonists of rat M1 muscarinic receptor | CHO-M1 cells, Fluo-4 calcium, ACh EC80 antagonist mode; stronger effect = lower value | B-score at 10 µM | actives 3.4% (n = 64,000);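 active means calcium fluorescence response, raw or row-and-column corrected B-score, differing from the plate sample mean either way at a set confidence level, mostly lower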
# tolC growth inh – growth inhibitors of E. coli tolC mutant, primary screen, strain BW25113 ΔtolC::kan, 384-well; OD615; growth inhibition, % at 10 µM (by protocol); actives 2.2% (n = 65,000);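 active means growth inhibition at or above a cutoff equal to the mean over every tested compound plus 3 SD, cut at about 60% in these data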;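 further: growth measured after 20 h incubation at 37 °C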
#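 Assay system: tolC-deleted E. coli BW25113. Medium: kanamycin-containing LB broth (50 µg/mL). Dosing: 10 µM final, single dose. Timing: bacterial growth with compound for 20 h at 37 °C. Detection: A615 absorbance measurement. Read-out basis: growth inhibition in percent.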
# Ecoli WT expand – growth inhibitors of wild-type E. coli, primary screen, strain BW25113, expanded library, OD600. growth inhibition, % at 100 µM. AID 710, 2007. actives 0.15% (n = 98,000). OD600 absorbance;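 active means growth inhibition above about 50% at one test dose, limit read from the data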;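 further: growth measured after 20 h incubation at 37 °C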
# WNV protease inh – inhibitors of WNV NS2B-NS3 protease, primary screen, biochemical, fluorogenic substrate; z-score (test concentration not listed); actives 0.18% (n = 65,000); fluorogenic substrate Ex360/Em465; stronger effect = lower value; Genome polyprotein (West Nile virus), P06935; AID 577, 2007; in the data active means z-score below about -3
# Target sequence (P06935 1371-1501 limits assumed): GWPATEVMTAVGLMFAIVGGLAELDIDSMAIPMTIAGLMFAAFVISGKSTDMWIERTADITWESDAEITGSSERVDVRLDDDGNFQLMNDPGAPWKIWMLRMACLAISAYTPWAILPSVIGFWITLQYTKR
# Target sequence (P06935 1502-1679 limits assumed): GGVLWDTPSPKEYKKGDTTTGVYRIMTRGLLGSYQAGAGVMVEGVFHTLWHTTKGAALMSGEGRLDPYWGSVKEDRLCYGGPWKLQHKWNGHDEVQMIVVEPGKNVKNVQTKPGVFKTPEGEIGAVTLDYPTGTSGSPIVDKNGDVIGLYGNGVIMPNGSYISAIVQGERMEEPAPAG
# An asterisk follows results filed as active; . = not tested or not shown.
SMILES,AP ELISA ortho,M1 ag,M1 antag,tolC growth inh,Ecoli WT expand,WNV protease inh
COc1cccc(/C=N/n2c(SC)nnc2-c2ccccc2)c1OC,15,-0.63,0.15,14,-1,-1.2
CCOC(=O)CCc1c(C)nc2cc(-c3ccccc3OC)[nH]n2c1=O,22,-0.053,2.1*,-6,-1,0.79
O=C(Nc1nc(-c2ccccc2)cs1)C1COc2ccccc2O1 (stereo not given),.,.,.,.,-7,.
CC(C)c1nc2oc3c(NCc4ccccn4)ncnc3c2c2c1COC(C)(C)C2,5,4.6*,0.42,.,.,-0.13
CCOc1ccc(-c2[nH]ncc2Oc2ccccc2OC)c(O)c1,8,1.6,0.018,94*,6,0.94
COC(=O)c1cc(Nc2ncnc3c2cnn3-c2ccccc2)cc(C(=O)OC)c1,0,0.066,0.19,0,.,-0.06
COc1ccc(OC2C(=O)N(Cc3ccc4c(c3)OCO4)C2c2sccc2C)cc1 (stereo not given),.,.,.,.,-20,.
CCCn1c(=NC(=O)c2ccncc2)c(C#N)cc2c(=O)n3cccc(C)c3nc21,8,20*,0.43,15,.,0.64
CCC(C)[C@@H](C(=O)Nc1ccc(OC)c(OC)c1)N1Cc2ccccc2C1=O (stereo not given in full),10,0.68,0.56,10,7,-0.68
COC(=O)c1c(NC(=O)C2CC2)sc2c1CCCC2,16,-0.031,-0.095,40,4,-3.6*
O=C(CN1C(=O)c2ccccc2C1=O)OCN1C(=O)c2ccccc2C1=O,.,-0.15,0.61,9,.,-0.3
Cc1ccccc1C(=O)NC(C)C(c1cccs1)N1CCOCC1 (stereo not given),.,.,.,.,1,.
CCc1c(C(=O)Nc2ncn(Cc3cccc(C)c3)n2)csc1C,8,0.023,-0.25,62*,9,-0.39
CC1(C)Cc2ccccc2-c2nnc(SCC(=O)N3CCN(c4ccccc4)CC3)n21,7,3.3*,-0.5,20,-4,-0.28
COc1ccc(S(=O)(=O)N(CCCN2CCCC2=O)Cc2cc3c(C)cc(C)cc3[nH]c2=O)cc1,-6,5.1*,-0.065,10,4,0.11
COc1ccc2c3c(cccc13)NN=C2C,-19,0.6,-0.078,0,.,-4.5*
CCOc1ccc(-c2[nH]ncc2Oc2ccccc2OCC)c(O)c1,-1,0.81,0.21,95*,22,0.45
COc1ccc(OC)c(NC(=O)C2CCN(c3cc(-c4ccccc4)nc4ncnn34)CC2)c1,14,0.42,0.32,4,-3,-0.35
O=C1c2ccccc2-c2onc3c(Oc4ccccc4)cc(O)c1c23,.,.,.,.,-5,.
c1ccc2c(c1)oc1c(N3CCN(Cc4ccc5c(c4)OCO5)CC3)ncnc12,4,0.78,-2.5,100*,-15,0.2
CC(=O)n1nc2nc(C)cc(C)c2c1N,-7,-0.00054,-0.11,-13,1,0.79
Cn1cccc1Cc1nnc(SCC(=O)Nc2ccc(Cl)cc2)n1-c1ccc(F)cc1,12,0.065,-0.51,71*,-8,-0.13
Oc1cccc2ccc(Nc3ccccn3)nc12,13,0.28,-0.046,2,100*,1.7
O=C(Nc1ccc(F)cc1)N1CCC(c2nc3c(nnn3Cc3cccc(Cl)c3)c(=O)[nH]2)CC1,14,-0.98,0.7,100*,-1,-0.79
C=CCn1c(Cc2csc(N)n2)nnc1SCC(=O)OCC,1,-0.98,0.22,-15,2,-0.16
SMILES,AP ELISA ortho,M1 ag,M1 antag,tolC growth inh,Ecoli WT expand,WNV protease inh
CCOC(=O)CC1=C(C(=O)OCC)C(c2ccc(C)o2)C(C#N)=C(N)O1 (stereo not given),5,0.29,0.058,-21,13,-0.29
CCOc1ccccc1N(CC(=O)NC1CCCC1)C(=O)CCC(=O)Nc1cc(C)on1,-8,0.47,-0.27,6,0,-8.6*
COc1ccc(Cn2c(=O)sc3ccccc32)cc1,0,.,.,61*,4,-0.26
COc1ccccc1NC(=O)N1CCc2[nH]c3ccc(Cl)cc3c2C1,-10,-0.089,0.0037,-3,-2,1.8
CCOC(=O)C1(N(CC)CC)Sc2cc(C)ccc2NC1=O (stereo not given),23,-0.096,1.1,72*,6,-0.68
CSc1nc(-c2ccccc2)nc(N2CCCC2)c1C(C)=O,4,-0.024,0.45,75*,-1,-0.08
c1ccc2c(c1)nc(N1CCN(C3CCCCC3)CC1)c1nnnn12,19,-0.49,-0.93,9,1,-0.75
Cc1nc2c(C(=O)NCCC3=CCCCC3)c[nH]n2c(=O)c1Cl,4,-0.07,-0.0082,79*,12,0.24
N#Cc1c(Cl)nc(SCc2ccccc2)nc1-c1ccccc1,.,.,.,.,12,.
CC1=CC(C)(C)N2C(=O)C3(N=C(N)NC(Nc4ccccc4)=N3)c3cc(C)cc1c32 (stereo not given),5,-0.24,-0.11,58,-1,-0.49
c1ccc2nc3c(nc2c1)CCc1nonc1-3,2,1.2,0.0065,-9,-7,-0.73
O=C1CSC(=S)N1c1cccnc1,2,0.014,0.23,-11,6,0.88
Cc1ccc(C)c(NC(=O)CNS(=O)(=O)c2ccccc2)c1,9,0.4,2.2,-7,-7,2.9
CCCCn1c(=O)n(CC(=O)Nc2ccc(OC)c(Cl)c2)c(=O)c2c1nc(CO)n2CCC,.,.,.,.,-1,.
Cn1c2ccccc2c2nn(-c3ccccc3)c(=O)cc21,.,0.26,-0.12,5,1,-3.5*
COc1ccc(CCNS(=O)(=O)c2ccccc2)cc1OC,1,-0.056,-0.37,-13,-2,0.32
CC1=CC(C)(C)N(C(=O)c2ccc(F)cc2)c2cc3c(cc21)OCO3,7,0.29,1.8,87*,-3,-0.85
Cn1c(=O)c2c(nc(CN3CCCCC3)n2CCCc2ccccc2)n(C)c1=O,2,0.69,-0.13,-8,.,0.36
N#Cc1nc(Cc2cccc3ccccc23)oc1NCCCn1ccnc1,-4,-1.6,-1.8,61*,9,0.6
Cc1nn(Cc2ccccc2)c(=O)n1N(C)c1ncc(C(F)(F)F)cc1Cl,.,.,.,.,1,.
Cn1c(CNC(=O)Cc2ccc3c(c2)OCO3)nnc1SCc1ccccc1,-6,-0.4,-0.57,-9,1,1.1
O=C(CC(=O)c1ccccc1O)c1cccc(F)c1,4,0.27,0.3,89*,12,-0.47

# Compound activity: PubChem BioAssay, several laboratories
